Calls of active or inactive are those of the source. The calls are words filed in the database; no cut-off is given here.
Columns and labels:
[1] = test system: HT-29; assay: Anticancer activity against human HT-29 cells after 48 hrs by MTT assay; format: functional, cell-based; settings: HT-29, 48 h
Procedure, shortened: (§1)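 MTT assay. Cells seeded at 1 × 10⁴/well in DMEM with 10% FBS and held 24 h at 37 °C in CO₂. Compounds were diluted in culture medium and added alongside vehicle controls, then incubated 48 h. MTT (5 mg/ml stock) was added for 4 h. Supernatant was removed, formazan dissolved in DMSO, and absorbance read at 540 nm.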

[2] = test system: A549; assay: Anticancer activity against human A549 cells after 48 hrs by MTT assay; format: functional, cell-based; settings: A549, 48 h; procedure, shortened: as §1
[3] = test system: A549; assay: Cell cycle arrest in human A549 cells assessed as accumulation at G0/G1 phase at 1 uM after by propidium iodide staining-based fluorescence analysis (reference value: 83.43%); format: functional
[4] = test system: A549; assay: Induction of apoptosis in human A549 cells assessed as cytoplasmic condensation at 5 uM after 24 hrs by Hoechst staining-based fluorescent microscopic analysis; format: functional, cell-based
Procedure, shortened: (§2)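 A-549 cells (10,000) were grown on 18-mm coverslips for 24 h, given fresh medium, then treated 24 h. Vehicle control was 0.001% DMSO. Hoechst 33258 was added to medium at […]. Apoptotic cells were quantified manually by field counts scoring cytoplasmic condensation, apoptotic bodies, nuclear fragmentation and relative fluorescence.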

[5] = test system: A549; assay: Cell cycle arrest in human A549 cells assessed as accumulation at G2/M phase at 1 uM after by propidium iodide staining-based fluorescence analysis (reference value: 9.27%); format: functional
[6] = test system: A549; assay: Induction of apoptosis in human A549 cells assessed as caspase 3 activation using Ac-DEVD as substrate at 2 uM after 48 hrs by fluorometric analysis relative to control; format: functional
Procedure, shortened: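 A-549 cells were seeded at 2.5 × 10⁵/well and treated. Cells were scraped into PBS, pelleted, lysed on ice 20–30 min, and cleared at 13,200 rpm. Lysate was mixed with 2X assay buffer and Ac-DEVD-AFC substrate and reacted 1 h. AFC fluorescence (ex 400, em 505 nm) was read every 5 min, expressed as fold over control. Mean of two experiments in triplicate.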

[7] = test system: A-375; assay: Anticancer activity against human A375 cells after 48 hrs by MTT assay; format: functional, cell-based; settings: A-375, 48 h; procedure, shortened: as §1
[8] = test system: A549; assay: Cell cycle arrest in human A549 cells assessed as accumulation at S phase at 1 uM after by propidium iodide staining-based fluorescence analysis (reference value: 2.74%); format: functional
[9] = test system: A549; assay: Induction of apoptosis in human A549 cells assessed as induction of DNA fragmentation at 5 uM after 48 hrs by agarose gel electrophoresis; format: functional, cell-based
Procedure, shortened: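 A-549 cells (1 × 10⁶, six-well plates) were treated 48 h after 24 h attachment. Cells were pelleted, PBS-washed and lysed. Supernatant was treated with 10% SDS and RNase-A for 2 h at 56 °C, then proteinase K for 2 h at 37 °C. DNA was precipitated with ammonium acetate and ice-cold ethanol at −80 °C, pelleted, washed with 80% ethanol, and run for ladder pattern against a 50 bp marker.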

[10] = test system: A549; assay: Cell cycle arrest in human A549 cells assessed as accumulation at S phase at 5 uM after by propidium iodide staining-based fluorescence analysis (reference value: 2.74%); format: functional
[11] = test system: A549; assay: Induction of apoptosis in human A549 cells assessed as cytoplasmic condensation at 2 uM after 24 hrs by Hoechst staining-based fluorescent microscopic analysis; format: functional, cell-based; procedure, shortened: as §2
[12] = test system: A549; assay: Cell cycle arrest in human A549 cells assessed as accumulation at subG1 phase at 1 uM after by propidium iodide staining-based fluorescence analysis (reference value: 2.74%); format: functional
[13] = test system: A549; assay: Cell cycle arrest in human A549 cells assessed as accumulation at subG1 phase at 5 uM after by propidium iodide staining-based fluorescence analysis (reference value: 2.74%); format: functional
[14] = test system: A549; assay: Cell cycle arrest in human A549 cells assessed as accumulation at G0/G1 phase at 5 uM after by propidium iodide staining-based fluorescence analysis (reference value: 83.43%); format: functional
[15] = test system: MCF7; assay: Anticancer activity against human MCF7 cells after 48 hrs by MTT assay; format: functional, cell-based; settings: MCF7, 48 h; procedure, shortened: as §1
[16] = test system: A549; assay: Induction of apoptosis in human A549 cells assessed as nuclear fragmentation at 5 uM after 24 hrs by Hoechst staining-based fluorescent microscopic analysis; format: functional, cell-based; procedure, shortened: as §2
[17] = test system: ACHN; assay: Anticancer activity against human ACHN cells after 48 hrs by MTT assay; format: functional, cell-based; procedure, shortened: as §1
[18] = test system: A549; assay: Cell cycle arrest in human A549 cells assessed as accumulation at G2/M phase at 5 uM after by propidium iodide staining-based fluorescence analysis (reference value: 9.27%); format: functional
[19] = test system: A549; assay: Induction of apoptosis in human A549 cells assessed as nuclear fragmentation at 2 uM after 24 hrs by Hoechst staining-based fluorescent microscopic analysis; format: functional, cell-based; procedure, shortened: as §2
[20] = test system: A549; assay: Induction of apoptosis in human A549 cells assessed as presence of apoptotic bodies at 5 uM after 24 hrs by Hoechst staining-based fluorescent microscopic analysis; format: functional, cell-based; procedure, shortened: as §2
[21] = test system: A549; assay: Induction of apoptosis in human A549 cells assessed as presence of apoptotic bodies at 2 uM after 24 hrs by Hoechst staining-based fluorescent microscopic analysis; format: functional, cell-based; procedure, shortened: as §2

`COc1cc([C@@H]2c3cc4c(cc3[C@@H](NC(=O)/C=C/c3ccccc3)[C@H]3COC(=O)[C@H]23)OCO4)cc(OC)c1OC` showed an IC50 [1] of 2360 nM, an IC50 [2] of 2700 nM and an Activity [3] of 23.39%. For the same compound, the Activity [4] was “Active”, the Activity [5] was 61.89% and the “fold change (FC)” value [6] was 4. The IC50 [7] was 13400 nM, the Activity [8] was 9.5% and the Activity [9] was “Active”. The Activity [10] was 8.64%, the Activity [11] was “Active” and the Activity [12] was 3.29%. It also gave an Activity [13] of 2.62%, an Activity [14] of 18.65% and an IC50 [15] of 19700 nM. The Activity [16] was “Active”, the IC50 [17] was 3910 nM and the Activity [18] was 67.78%. The Activity [19] was “Active”, the Activity [20] was “Active” and the Activity [21] was “Active”.
For `COc1cc([C@@H]2c3cc4c(cc3[C@@H](O[C@@H]3O[C@@H]5CO[C@@H](C)O[C@H]5[C@H](O)[C@H]3O)[C@H]3COC(=O)[C@H]23)OCO4)cc(OC)c1O` [ETOPOSIDE], the IC50 [1] was 1810 nM, the IC50 [2] was 2340 nM and the Activity [3] was 69.82%. For the same compound, the Activity [4] was “Active”, the Activity [5] was 19.21% and the “fold change (FC)” value [6] was 6. The IC50 [7] was 1390 nM, the Activity [8] was 7.23% and the Activity [9] was “Active”. The Activity [11] was “Active”, the Activity [12] was 2.89% and the IC50 [15] was 680 nM. For the same compound, the Activity [16] was “Active”, the IC50 [17] was 7610 nM and the Activity [19] was “Active”. The Activity [20] was “Active” and the Activity [21] was “Active”.
For `COc1cc([C@@H]2c3cc4c(cc3[C@@H](NC(=O)/C=C/c3ccc(C(F)(F)F)cc3)[C@H]3COC(=O)[C@H]23)OCO4)cc(OC)c1OC`, the IC50 [1] was 370 nM, the IC50 [2] was 2100 nM and the Activity [3] was 45.23%. For the same compound, the Activity [4] was “Active”, the Activity [5] was 38.11% and the “fold change (FC)” value [6] was 4. The IC50 [7] was 18000 nM, the Activity [8] was 9.54% and the Activity [9] was “Active”. The Activity [10] was 10.16%, the Activity [11] was “Active” and the Activity [12] was 4.51%. It also gave an Activity [13] of 4.43%, an Activity [14] of 39.84% and an IC50 [15] of 19200 nM. The Activity [16] was “Active”, the IC50 [17] was 2180 nM and the Activity [18] was 43.39%. The Activity [19] was “Active”, the Activity [20] was “Active” and the Activity [21] was “Active”.

— ChEMBL document CHEMBL1926683, “Synthesis and anticancer activity of 4β-alkylamidochalcone and 4β-cinnamido linked podophyllotoxins as apoptotic inducing agents” (Eur J Med Chem, 2012)
